Laboratory results from ChEMBL document CHEMBL3259596, “Lactam and oxazolidinone derived potent 5-hydroxytryptamine 6 receptor antagonists” (Bioorg Med Chem Lett, 2014).

biological target: T1, 5-hydroxytryptamine receptor 6 (Homo sapiens, UniProt P50406); test: Displacement of [3H]LSD from human recombinant 5-HT6 receptor expressed in CHO-K1 cell membrane after 3 hrs by liquid scintillation counting analysis; type: cell membranes; conditions: not given
Summary of the method: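 Membranes from CHO-K1 cells stably expressing human 5-HT6, 1.75 µg protein, preincubated with scintillation beads 30 min at 4 °C. Buffer was 50 mM Tris-HCl pH 7.4, 4 mM CaCl2, saponin, 0.1% ascorbic acid. Incubated 3 h at room temperature with 4 nM [3H]LSD (Kd 2.3 nM) over half-log dilutions. Nonspecific binding defined with 10 µM serotonin. IC50 from variable-slope fit, Ki by Cheng-Prusoff, mean of three experiments.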

T1 sequence (P50406 whole entry): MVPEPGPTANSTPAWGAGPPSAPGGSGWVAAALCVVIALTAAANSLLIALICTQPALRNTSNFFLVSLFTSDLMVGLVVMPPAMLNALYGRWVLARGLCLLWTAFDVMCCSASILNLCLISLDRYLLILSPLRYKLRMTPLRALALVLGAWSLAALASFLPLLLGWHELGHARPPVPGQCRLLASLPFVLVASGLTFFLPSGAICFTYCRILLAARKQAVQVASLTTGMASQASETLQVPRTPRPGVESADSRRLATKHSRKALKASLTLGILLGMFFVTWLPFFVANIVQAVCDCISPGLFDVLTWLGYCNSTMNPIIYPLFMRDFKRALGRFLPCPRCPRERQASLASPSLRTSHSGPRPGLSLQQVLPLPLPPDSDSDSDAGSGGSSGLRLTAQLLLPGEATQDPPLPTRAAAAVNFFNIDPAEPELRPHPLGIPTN

Row | Structure (SMILES) | Ki
1 | Clc1ccccc1C1CCN(c2ccc3c(c2)CCNCC3)C1 (racemic) | 650 nM
2 | O=C1CSC2(C(=O)Nc3ccccc32)N1c1ccccc1 (racemic) | 5700 nM
3 | CN1CCN(c2ncc(N3CC(c4ccccc4)CC3=O)s2)CC1 (racemic) | > 30000 nM
4 | O=C1OC(c2ccccc2Cl)CN1c1cccc(N2CCNCC2)c1 (racemic) | 140 nM
5 | O=C1OC(c2ccccc2F)CN1c1ccc2c(c1)CCNCC2 (racemic) | 15 nM
6 | O=C1OC(c2ccccc2Cl)CN1c1cccc(OC2CCNCC2)c1 (racemic) | 240 nM
7 | COc1ccccc1C1CN(c2ccc3c(c2)CCNCC3)C(=O)O1 (racemic) | 87 nM
8 | O=C1CCCN1c1cnc2c(N3CCNCC3)cccc2c1 | 4900 nM
9 | O=C1CC(c2ccccc2)CN1c1cnc2c(N3CCCNCC3)cccc2c1 (racemic) | 10 nM
10 | O=C1OC(c2ccccc2Cl)CN1c1ccc2c(c1)CCNCC2 (racemic) | 47 nM
11 | O=C1OC(c2ccccc2Cl)CN1c1ccc(N2CCNCC2)cc1 (racemic) | 1900 nM
12 | COc1cc(OC)cc(N2C(=O)CSC23C(=O)Nc2ccccc23)c1 (racemic) | 88 nM
13 | O=C1OC(c2cccc(Cl)c2)CN1c1ccc2c(c1)CCNCC2 (racemic) | 10 nM

Further lines, results first:

Row | Ki | Structure (SMILES)
14 | 2.6 nM | O=C1CC(c2ccccc2)CN1c1cnc2c(N3CCNCC3)cccc2c1 (racemic)
15 | 54 nM | O=C1CC(c2ccccc2)CN1c1ccc2c(c1)CCNCC2 (racemic)
16 | 48 nM | O=C1CC(c2ccccc2)CN1c1cccc(N2CCNCC2)n1 (racemic)
17 | 100 nM | O=C1CC(c2ccccc2Cl)CN1c1ccc2c(c1)CCNCC2 (racemic)
18 | 16 nM | O=C1OC(c2ccccc2)CN1c1ccc2c(c1)CCNCC2 (racemic)
19 | 55 nM | O=C1CC(c2ccccc2)CN1c1ccc2c(N3CCNCC3)ccnc2c1 (racemic)
20 | 330 nM | O=C1OC(c2ccccc2Cl)CN1c1ccc2c(c1)CCNC2 (racemic)
21 | 4100 nM | O=C1CC(c2ccccc2)CN1c1cncc(N2CCNCC2)c1 (racemic)
22 | 140 nM | O=C1CC(c2ccccc2)CN1c1ccc2c(c1)CNCC2 (racemic)
23 | 84 nM | O=C1CC(c2ccccc2)CN1c1cccc(N2CCNCC2)c1 (racemic)
24 | 70 nM | O=C1CC(c2ccccc2)CN1c1cccc(C2CCNCC2)c1 (racemic)
25 | 150 nM | O=C1OC(c2ccccc2Cl)CN1c1ccc2c(c1)CNCC2 (racemic)
26 | 1200 nM | O=C1CC(c2ccccc2)CN1c1ccc2c(c1)CCCNC2 (racemic)

biological target: T1, 5-hydroxytryptamine receptor 6; test: Antagonist activity at human 5-HT6 receptor assessed as inhibition of 5-HT-induced cAMP level treated for 10 mins prior to 5-HT challenge for 30 mins by homogeneous time-resolved fluorescent assay; type: functional; conditions: not given

Row | IC50 | Structure (SMILES)
27 | 15 nM | O=C1CC(c2ccccc2)CN1c1cnc2c(N3CCNCC3)cccc2c1 (racemic)
28 | 8 nM | O=C1CC(c2ccccc2)CN1c1cnc2c(N3CCNCC3)cccc2c1 (single isomer, unassigned; enantiomer 1)

biological target: 5-hydroxytryptamine receptor 2A (Homo sapiens, UniProt P28223); test: Binding affinity to 5-HT2A receptor (unknown origin); conditions: not given
Sequence (P28223 whole entry): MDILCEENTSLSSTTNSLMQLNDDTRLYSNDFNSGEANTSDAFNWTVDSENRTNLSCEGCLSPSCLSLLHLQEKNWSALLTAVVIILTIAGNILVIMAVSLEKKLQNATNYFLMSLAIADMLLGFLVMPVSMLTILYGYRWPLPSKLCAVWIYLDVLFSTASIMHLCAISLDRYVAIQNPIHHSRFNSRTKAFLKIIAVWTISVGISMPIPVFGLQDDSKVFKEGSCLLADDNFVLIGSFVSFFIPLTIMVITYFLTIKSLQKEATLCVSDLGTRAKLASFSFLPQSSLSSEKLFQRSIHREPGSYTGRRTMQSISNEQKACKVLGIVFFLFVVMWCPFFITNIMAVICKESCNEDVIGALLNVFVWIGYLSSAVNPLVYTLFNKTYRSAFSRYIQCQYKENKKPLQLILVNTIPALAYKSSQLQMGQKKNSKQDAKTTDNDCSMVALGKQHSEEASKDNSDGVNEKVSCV

Row | Ki | Structure (SMILES)
29 | 3100 nM | O=C1CC(c2ccccc2)CN1c1cnc2c(N3CCNCC3)cccc2c1 (single isomer, unassigned; enantiomer 1)

biological target: 5-hydroxytryptamine receptor 2B (Homo sapiens, UniProt P41595); test: Binding affinity to 5-HT2B receptor (unknown origin); conditions: not given
Sequence (P41595 whole entry): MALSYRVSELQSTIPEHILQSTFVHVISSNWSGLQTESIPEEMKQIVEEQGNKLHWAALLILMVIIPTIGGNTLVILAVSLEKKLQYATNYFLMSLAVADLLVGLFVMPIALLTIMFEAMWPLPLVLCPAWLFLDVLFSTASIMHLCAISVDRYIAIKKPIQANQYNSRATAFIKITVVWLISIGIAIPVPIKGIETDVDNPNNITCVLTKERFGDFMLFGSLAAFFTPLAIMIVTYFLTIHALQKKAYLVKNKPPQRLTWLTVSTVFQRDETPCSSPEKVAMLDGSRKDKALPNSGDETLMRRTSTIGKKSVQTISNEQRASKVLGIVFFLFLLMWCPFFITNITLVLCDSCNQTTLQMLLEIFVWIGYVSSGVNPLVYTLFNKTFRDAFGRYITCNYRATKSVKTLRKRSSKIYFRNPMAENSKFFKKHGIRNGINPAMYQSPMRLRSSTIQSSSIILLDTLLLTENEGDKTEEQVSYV

Row | Ki | Structure (SMILES)
30 | > 30000 nM | O=C1CC(c2ccccc2)CN1c1cnc2c(N3CCNCC3)cccc2c1 (single isomer, unassigned; enantiomer 1)

biological target: T2, 5-hydroxytryptamine receptor 2C (Homo sapiens, UniProt P28335); test: Binding affinity to 5-HT2C receptor (unknown origin); conditions: not given
T2 sequence (P28335 whole entry): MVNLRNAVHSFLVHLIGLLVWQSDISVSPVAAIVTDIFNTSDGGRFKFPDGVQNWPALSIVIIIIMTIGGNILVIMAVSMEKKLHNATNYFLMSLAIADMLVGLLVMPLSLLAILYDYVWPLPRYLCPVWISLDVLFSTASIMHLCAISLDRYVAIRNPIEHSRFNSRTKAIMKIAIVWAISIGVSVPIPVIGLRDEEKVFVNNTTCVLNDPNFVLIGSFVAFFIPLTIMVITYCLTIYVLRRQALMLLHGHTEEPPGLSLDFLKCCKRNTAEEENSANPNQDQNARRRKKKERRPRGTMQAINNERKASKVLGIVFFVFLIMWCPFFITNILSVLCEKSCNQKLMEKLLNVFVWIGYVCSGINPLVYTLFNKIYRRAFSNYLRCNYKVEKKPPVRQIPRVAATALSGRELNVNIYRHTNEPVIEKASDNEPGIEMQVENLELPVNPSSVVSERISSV

Row | Ki | Structure (SMILES)
31 | > 30000 nM | O=C1CC(c2ccccc2)CN1c1cnc2c(N3CCNCC3)cccc2c1 (single isomer, unassigned; enantiomer 1)

system: Brain; test: Drug uptake in rat brain at 5 mg/kg, po after 6 hrs; type: ADME, organism-based; parameters: dose 5 mg/kg, route oral; conditions: in vivo
Summary of the method: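 Rats dosed orally at 5 mg/kg. Compound measured in brain 6 h after dosing.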

Row | Drug uptake | Structure (SMILES)
32 | Active | O=C1CC(c2ccccc2)CN1c1cnc2c(N3CCNCC3)cccc2c1 (single isomer, unassigned; enantiomer 1)
